# GASC-1 inh = inhibitors of human GASC-1 (JMJD2C) demethylase; inhibition, % at 2.35 µM; GST-JMJD2C(1-420) H3K9me3 demethylation, DELFIA europium; 330,000 tested, 0.069% active; Q9H3R0; AID 2099;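 active = more than half of a compound's replicate wells show inhibition beyond 50%, single wells judged on their own value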;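 note: signal counts dimethyl H3K9 product captured on neutravidin plate; 0% = median of DMSO wells and 100% = 0.3 times that DMSO median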
# HTRA1 inh = inhibitors of human serine peptidase HTRA1; 340,000 tested, 0.5% active; recombinant HTRA1, FP-rhodamine activity-based probe, fluorescence polarization; inhibition, % at 5.96 µM; in the data active = inhibition above about 36%;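 note: 0% = enzyme with DMSO and 100% = wells lacking enzyme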
# mABHD4 FP = inhibits mouse alpha/beta hydrolase domain 4; Q8VD66; purified mABHD4, FP-Rh probe fluorescence polarization; inhibition, % at 8.92 µM; 370,000 tested, 0.54% active; AID 720543;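 active = inhibition exceeding the mean over every tested compound plus 3 SD, cut at about 30% in these data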;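 note: 0% = plate median of compound wells and 100% = S159A mutant with DMSO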
#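 Test system: mouse ABHD4 enzyme, wild type. Reagent: FP-Rh fluorescent activity-based probe, added after compound pre-incubation. Timing: pre-incubation 45 min, probe exposure 60 min, at 25 °C. Technique: FP readout, ex 525 nm / em 598 nm. Benchmarks: high control S159A mutant with DMSO, low control median of compound wells.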
# PRMT1 FP inh = inhibitors of human PRMT1 | Q99873 | recombinant PRMT1, activity-based probe fluorescence polarization | inhibition, % at 2.79 µM | 370,000 tested, 1.3% active | AID 652257;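 active = inhibition above about 21% made by adding two undisclosed values, limit read from the data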
# SIAE primary = blocks human sialic acid acetylesterase | inhibition, % at 9.66 µM | 370,000 tested, 0.69% active | Q9HAT2 | SIAE FP-Rh probe binding, fluorescence polarization;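 active = inhibition above a cutoff: mean of compounds within the control limits plus 3 SD of those, cut at about 17% in these data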;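 note: 0% = plate median of compound wells and 100% = probe without SIAE protein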
# Target sequence (Q9HAT2 whole entry, looked up): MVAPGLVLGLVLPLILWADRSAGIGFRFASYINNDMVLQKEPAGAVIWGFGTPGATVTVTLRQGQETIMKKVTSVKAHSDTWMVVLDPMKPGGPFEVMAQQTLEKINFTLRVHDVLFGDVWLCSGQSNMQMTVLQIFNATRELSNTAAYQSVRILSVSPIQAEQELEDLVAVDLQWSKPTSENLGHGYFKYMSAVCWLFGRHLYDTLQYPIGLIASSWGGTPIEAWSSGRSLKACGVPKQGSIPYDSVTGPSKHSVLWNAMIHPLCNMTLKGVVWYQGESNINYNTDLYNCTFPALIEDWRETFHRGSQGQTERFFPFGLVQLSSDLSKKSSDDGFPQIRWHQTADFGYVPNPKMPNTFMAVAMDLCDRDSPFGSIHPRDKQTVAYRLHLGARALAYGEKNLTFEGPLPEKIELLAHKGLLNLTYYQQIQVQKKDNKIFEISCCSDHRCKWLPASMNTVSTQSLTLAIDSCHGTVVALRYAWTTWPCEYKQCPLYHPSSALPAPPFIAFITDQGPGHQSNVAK
# mABHD4 conf = ABHD4 (mouse) inhibition, FP confirmation | shares compounds with mABHD4 FP | purified mABHD4, FP-Rh probe fluorescence polarization | inhibition, % at 8.92 µM | 1,800 tested, 55% active | AID 720658;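 active = mean inhibition across replicates above the hit cutoff set in the primary screen, cut at about 30% in these data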;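 note: 0% = wild-type ABHD4 with DMSO and 100% = catalytically dead S159A mutant with DMSO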
# SIAE inh conf = human SIAE inhibition, confirmation. 2,300 tested, 13% active. SIAE FP-Rh activity-based probe, fluorescence polarization. shares compounds with SIAE primary. AID 1117263. inhibition, % at 9.66 µM;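 active = mean inhibition of the replicates above the hit cutoff set in the primary screen, cut at about 17% in these data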;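 note: 0% = SIAE with DMSO and probe and 100% = probe without SIAE; inhibitors lower polarization as more probe stays unbound to SIAE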
# Numbers without * were called inactive; . = no result shown. The list is not random: actives were taken first. Their share in the collection is about 2.4%.
SMILES,GASC-1 inh,HTRA1 inh,mABHD4 FP,PRMT1 FP inh,SIAE primary,mABHD4 conf,SIAE inh conf
Nc1cc2nc3ccccc3oc-2cc1=O,.,29.8,46.7*,24.4*,20.1*,28.7,6.9
COc1ccc(CNc2ncnc3c2[nH]c2cc(OC)c(OC)cc23)cc1,4.6,13.8,32.0*,-1.0,37.2*,70.2*,23.9*
COc1cc(NC(=O)NS(=O)(=O)c2ccc(C)cc2)cc(OC)c1,-7.3,10.1,11.7,-1.3,12.1,.,.
O=C(NCCNc1ccc([N+](=O)[O-])cc1)c1cccc(Br)c1,1.8,1.2,-5.4,1.6,-11.4,.,.
COC(=O)c1ccc2c(c1)SC1=C(CCCC1=O)N2,-4.3,28.0,35.0*,25.0*,19.4*,32.1*,22.8*
COc1ccccc1CNC(=O)COC(=O)c1ccc(C)s1,1.3,-3.8,4.0,1.8,23.4*,.,4.1
CC(C)Oc1ccc(S(=O)(=O)N2CCCCCC2)c2ccccc12,.,.,8.8,3.3,10.3,.,.
Brc1ccccc1/C=N/Nc1ccc2ccccc2n1,-1.6,-16.9,15.3,-0.5,4.5,.,.
O=C(O)c1ccc(N/N=C/c2ccc(-c3ccc(Cl)cc3Cl)o2)cc1,-0.2,2.6,57.4*,6.9,18.2*,67.0*,19.8*
CCCNc1c(F)c(F)c2c(C)c3ccccc3nc2c1F,-15.3,50.9*,50.8*,13.8,15.0,44.5*,.
O=C(O)c1cccc(N/N=C/c2cc(Br)cc(Br)c2O)c1,-4.9,-0.7,56.4*,4.9,31.2*,80.1*,3.0
CCCCCCCC1CC(CSc2ncn[nH]2)OC1=O (stereo unspecified),-20.6,-1.0,-5.4,0.2,0.9,.,.
Cc1cc(N2CCN(C(=O)c3ccco3)CC2)c2ccccc2n1,0.8,4.4,-1.3,-5.7,5.0,.,.
O=C(N/N=C/c1ccc(OCc2ccc(F)cc2)cc1)c1ccccc1,8.2,-10.2,1.0,-0.8,-1.9,.,.
Cn1c(=O)c2c(-c3ccccc3)n(-c3cccc(O)c3)cc2n(C)c1=O,.,.,19.7,16.4,5.5,.,.
Cc1ccc(C(=O)Nc2ccc(Cl)cc2C(F)(F)F)c(Cl)c1,5.5,-0.8,-0.7,-2.0,1.4,.,.
COc1ccc(CCNC(=O)C/C(C)=N/NC(=O)c2ccc([N+](=O)[O-])cc2Cl)cc1OC,8.8,-0.9,-4.4,-1.1,17.2*,.,6.3
CC(C)=CCn1c2ccc(NC(=S)NC3CC3)cc2c(=O)n1C,.,.,7.3,16.2,8.0,.,.
CCN(CC)C(=O)C1=C(C)N(Cc2ccc(F)cc2)C(=O)C(CC(=O)NCCN2CCOCC2)C1 (stereo unspecified),.,3.3,2.9,-0.2,-5.5,.,.
O=C(Nc1ccc(Oc2ccccc2)cc1)C1CCCN1S(=O)(=O)c1cccc2cccnc12 (stereo unspecified),.,.,-15.4,-3.6,-1.6,.,.
O=S(=O)(N[C@@H]1CCCC[C@H]1N1CCOCC1)c1ccc(Cl)cc1,.,.,2.9,0.8,-0.8,.,.
CCCc1nc2c(=O)n(C)c(=O)nc-2n(C)n1,.,29.2,0.9,4.3,-4.7,.,.
O=C(CCn1nnc(-c2cccs2)n1)NCc1cccs1,.,.,1.8,-6.9,-3.6,.,.
O=[N+]([O-])c1cccc(C=NNc2ccc3ccccc3n2)c1O,.,23.3,36.8*,0.0,17.2*,37.4*,3.4
CN(C)c1ccc(NC(=O)Nc2ccc3c(c2)c(=O)n(C)n3-c2ccccc2)cc1,.,.,26.6,14.9,13.9,.,.
SMILES,GASC-1 inh,HTRA1 inh,mABHD4 FP,PRMT1 FP inh,SIAE primary,mABHD4 conf,SIAE inh conf
CCOC1=C2[C@@H](CN(S(=O)(=O)c3ccc(C)cc3)[C@H]2c2ccccc2)[C@H]2C(=O)N(Cc3ccccc3)C(=O)[C@H]2C1,.,.,2.0,-2.3,0.4,.,.
C/C(=N/Nc1ccc(C(=O)O)cc1)c1ccc2c(c1)Nc1ccccc1S2,.,22.8,55.8*,13.0,17.4*,80.6*,28.2*
CCCCCCCCN1CN2Cc3cc(F)ccc3C2CS1(=O)=O (stereo unspecified),.,.,-8.8,-0.8,-0.4,.,.
CN(Cc1ccccc1C#N)S(=O)(=O)c1cccs1,24.2,-1.2,0.2,-2.2,-4.8,.,.
Cc1nn(C)c(C)c1N1C(=O)c2cccc3c(N)ccc(c23)C1=O,4.3,26.8,42.9*,180.2*,28.1*,38.5*,20.6*
COC(=O)Cc1csc(Nc2ccc(F)c(Cl)c2)n1,-13.0,-0.2,35.9*,1.2,21.6*,-2.5,3.4
COc1cc(/C=N/NC(=O)C(Cc2c[nH]c3ccccc23)NC(=O)OCC(C)C)cc([N+](=O)[O-])c1O (stereo unspecified),7.4,26.6,36.2*,10.4,55.1*,49.5*,43.8*
O=C(NC(=S)Nc1cccc2c(O)cccc12)c1ccccc1[N+](=O)[O-],3.5,7.8,48.0*,10.2,23.0*,-10.7,-4.2
CCOC(=O)Cc1cc(=O)c2c(=O)n(-c3ccccc3)[nH]c2[nH]1,-2.4,13.6,57.1*,11.6,17.7*,4.2,5.5
N#CCCN(CCC#N)C(=O)C1c2ccccc2Oc2ccccc21,-16.7,31.1,103.3*,48.3*,66.6*,2.5,2.8
COC(=O)c1c(Cl)c2n3ccccc3c(C)c(-c3ccccc3)c-2c1C(=O)OC,-1.7,8.8,43.6*,33.6*,20.6*,21.8,-4.8
CN(C)c1ccc(NC(=S)Nc2ccc3c(c2)c(=O)n(C)n3-c2ccc(C(C)(C)C)cc2)cc1,.,.,30.8*,8.3,19.9*,44.9*,8.2
Cc1ccccc1NC(=O)OC1CCC12CCCCC2 (stereo unspecified),.,.,2.6,4.8,2.0,.,.
COc1cc(CNn2cn[nH]c2=S)cc(Cl)c1OCc1ccc(F)cc1,-2.9,-3.7,-5.0,11.1,12.2,.,.
CCC(CNc1cc(OC)cc2cccnc12)NC1CCCCC1 (stereo unspecified),-0.7,20.9,88.8*,32.2*,47.7*,25.8,12.4
Cc1cnc(C)c(Nc2nc(C(N)Cc3ccc(C(F)(F)F)cc3)cs2)n1 (stereo unspecified),.,.,11.8,1.1,-1.1,.,.
CCN(CC)S(=O)(=O)c1cccc(C(=O)N/N=C/c2ccc(O)c(O)c2O)c1,15.0,34.4,42.4*,26.8*,34.2*,52.3*,-7.6
Cc1cc(C)cc(-n2c3ccc(NC(=S)NC4CCCCC4)cc3c(=O)n2C)c1,.,.,15.6,2.2,5.0,.,.
COc1cc2ccc(=O)oc2c(O)c1O,.,10.8,31.6*,5.4,25.8*,6.1,15.4
Oc1cccc2c(NC(=S)Nc3ccc(SC(F)F)cc3)cccc12,-0.8,23.4,40.0*,17.0,19.0*,-1.9,2.5
COc1ccc2[nH]c3c(C)c4ccncc4c(C)c3c2c1,-7.6,22.4,31.7*,-4.7,21.3*,57.0*,19.8*
O=C(NNc1c2ccccc2nc2ccccc12)c1ccccc1Cl,-1.7,1.2,8.4,-6.8,8.1,.,.
Cc1[nH]c2ccccc2c1CC#N,21.9,2.3,-7.7,-4.5,-5.2,.,.
O=C(COC(=O)c1cc(-c2cccc3ccccc23)nc2ccccc12)NC1CCS(=O)(=O)C1 (stereo unspecified),6.8,30.5,38.5*,25.1*,25.3*,8.4,15.1
